The text below walks through data of ChEMBL document CHEMBL1124281, “A new series of ellipticine derivatives (1-(alkylamino)-9-methoxyellipticine). Synthesis, DNA binding, and biological properties” (J Med Chem, 1988).

Molecules are shown by their SMILES.

In data set [1] the test system is Nucleic Acid. The data set can be described thus: Maximum number of sites. Format: nucleic-acid assay. Particulars: Bos taurus. An outline of the steps: (§1)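 Calf thymus DNA binding by direct fluorescence titration (excitation 310 nm, emission 540 nm) in 10 mM acetate buffer, 100 mM NaCl, pH 5.2, 20 °C. Scatchard plots gave apparent association constant Kapp and apparent binding sites per nucleotide r_app. Drug stocks 5×10^-3 M in 50% DMSO/water, diluted in buffer.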

In the next data set the test system is L1210. The data set can be described thus: In vitro cytotoxicity by growth inhibition in L1210 cells. To be noted: Mus musculus, read-out: ID50 (the source's name). Format: functional. An outline of the steps:
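L1210 leukemia suspension cultures in RPMI with fetal calf serum, 37 °C, 6% CO2; 10^4 cells/mL exponential phase exposed in duplicate to drug at final 10^-5–10^-8 M for 48 h. Cells counted electronically, viability by trypan blue exclusion; ID50 (50% growth inhibition vs untreated controls) from regression of % inhibition against log dose.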

Data set [2] concerns Mus musculus. In words: Increase in life of span over controls, 10e5 L1210 cells per mouse of 20 g, by ip route LD0/10 at a conc of LD0/2(N). Format: functional. The procedure, abridged:
(§2)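 Random DBA/2 female mice of 20 g were inoculated ip with 10^5 L1210 leukemia cells. A single ip dose in 200 μL water was given 24 h later, at LD0/10, LD0/5 or LD0/2, with 10 mice per dose and 20 controls. Deaths were counted daily at the same hour. ILS was taken from treated versus control median survival time, and cured mice were counted.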

The test system of another data set is NIH3T3. The data set can be described thus: In vitro cytotoxicity by growth inhibition in NIH3T3 cells. Format: functional. Particulars: Mus musculus, read-out: ID50 (the source's name). The procedure, abridged:
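NIH-3T3 mouse fibroblasts in DMEM, 5% fetal calf serum, 37 °C, 6% CO2, seeded at 7.5×10^3 cells/cm²; drug added 24 h later and growth followed for three days. Trypsinized cells counted electronically; ID50 taken as 50% growth inhibition vs controls, from regression against log dose.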

For data set [3], the system named is Mus musculus. The data set can be described thus: In vivo antitumor effect, expressed as the lethal dose (LD100), administered by intraperitoneal route. Particulars: ip. Format: ADME, organism-based.
Data set [4] concerns Mus musculus. The data set can be described thus: Increase in life of span over controls, 10e5 L1210 cells per mouse of 20 g, by ip route LD0/10 at a conc of LD0/5(N). Format: functional. The procedure, abridged:
as §2

The subject of data set [5] is Mus musculus. The data set can be described thus: Increase in life of span over controls, 10e5 L1210 cells per mouse of 20 g, by ip route LD0/10 ata conc of LD0/10(N). Format: functional. The arrangement: unit not given here. The procedure, abridged: as §2
Data set [6] deals with Mus musculus. In words: In vivo antitumor effect, expressed as the highest nonlethal dose (LD0), administered by intraperitoneal route. Format: ADME, organism-based. Particulars: ip.
In data set [7] the test system is Nucleic Acid. The data set can be described thus: Apparent binding constant (Kapp) to DNA, by direct fluorimetric titration, at pH 5; 10e-6. To be noted: Bos taurus. Format: nucleic-acid assay. The procedure, abridged:
as §1

For data set [8], the system named is Mus musculus. In words: Increase in life of span over controls, 10e5 L1210 cells per mouse of 20 g, by ip route LD0/10 ata conc of LD0/5(N). Format: functional. The procedure, abridged:
as §2

The subject of data set [9] is Mus musculus. The data set can be described thus: Increase in life of span over controls, 10e5 L1210 cells per mouse of 20 g, by ip route LD0/10 ata conc of LD0/2(N). Format: functional. An outline of the steps: as §2

As for `CCNc1nccc2c(C)c3[nH]c4ccc(OC)cc4c3c(C)c12`, the rapp in the data set with Nucleic Acid [1] stood at 0.2. In addition, the IC50 in the data set on L1210 was found to be 50 nM; in the data set with NIH3T3, 300 nM. Moreover, the ILS amounted to 42 with Mus musculus [2], 13 in the data set with Mus musculus [4] and 2 in the data set on Mus musculus [5]. In the data set on Mus musculus [3], this compound displayed an LD100 of 90 mg/kg. In the data set with Mus musculus [6], this compound had an LD0 of 70 mg/kg. Further, the K app with Nucleic Acid [7] amounted to 2.15e+06 M⁻¹.

The compound `CCCNc1nccc2c(C)c3[nH]c4ccc(OC)cc4c3c(C)c12` had a rapp in the data set on Nucleic Acid [1] of 0.2. The IC50 is 100 nM with L1210 and 300 nM in the data set with NIH3T3. Moreover, the figures for the ILS with Mus musculus [8] and in the data set on Mus musculus [5] were 2 and 0, respectively. This compound also gave an LD100 with Mus musculus [3] of 200 mg/kg. For the same compound, the LD0 in the data set with Mus musculus [6] was 100 mg/kg. The K app in the data set on Nucleic Acid [7] turned out to be 2e+06 M⁻¹.

Turning to `COc1ccc2[nH]c3c(C)c4ccnc(N)c4c(C)c3c2c1`, in the data set with Nucleic Acid [1], the rapp worked out at 0.2. In addition, the IC50 in the data set with L1210 turned out to be 100 nM. The ILS in the data set with Mus musculus [9] was 93; with Mus musculus [8], 39; in the data set with Mus musculus [5], 21. The LD100 in the data set with Mus musculus [3] turned out to be 70 mg/kg. Besides, the LD0 in the data set on Mus musculus [6] was 60 mg/kg. Moreover, the K app with Nucleic Acid [7] came out at 1e+06 M⁻¹.

In the data set with Nucleic Acid [1], `COc1ccc2[nH]c3c(C)c4ccnc(NCCC(C)C)c4c(C)c3c2c1` gave a rapp of 0.2. The IC50 amounted to 800 nM with L1210 and 500 nM with NIH3T3. Moreover, the ILS with Mus musculus [8] is listed as 5; with Mus musculus [5] it was 10. In the data set with Mus musculus [3], this compound showed an LD100 of 350 mg/kg. In the data set with Mus musculus [6], this compound returned an LD0 of 300 mg/kg. For the same compound, in the data set on Nucleic Acid [7], the K app is 3.75e+06 M⁻¹.

The compound `COc1ccc2[nH]c3c(C)c4ccnc(NCC(C)C)c4c(C)c3c2c1` registered a rapp with Nucleic Acid [1] of 0.17. The IC50 was 90 nM in the data set on L1210 and 300 nM in the data set with NIH3T3. For the same compound, the LD0 in the data set on Mus musculus [6] was above 200 mg/kg. For the same compound, the K app in the data set with Nucleic Acid [7] came out at 2.35e+06 M⁻¹.
